Laboratory results as given in article PMC4177010 (Cancer chemotherapy and pharmacology, 2014).

Legend:
SRC2 = experiment: ChIP at the CYP24A1 promoter in HL-60 cells, SRC2 antibody; format: cell-based, human; details: 20 nM 1,25(OH)2D3, 18 hours
SKOV3 cells = experiment: Cell proliferation assay; format: cell-based, human; details: 100 nM 1,25(OH)2D3, 5 days
Caco2 cells = experiment: Cell proliferation assay; format: cell-based, human; details: 100 nM 1,25(OH)2D3, 5 days
CYP3A4 = experiment: rt-PCR mRNA levels in HL-60 cells; format: cell-based, human; details: 18 hours, 1,25(OH)2D3 (20 nM), PS121912 (3 µM) or a combination thereof
caspase 3 = experiment: rt-PCR mRNA levels in HL-60 cells; format: cell-based, human; details: 20 nM 1,25(OH)2D3, 18 hours
caspase 7 = experiment: rt-PCR mRNA levels in HL-60 cells; format: cell-based, human; details: 20 nM 1,25(OH)2D3, 18 hours
NCoR = experiment: ChIP at the CYP24A1 promoter in HL-60 cells, NCoR antibody; format: cell-based, human; details: 20 nM 1,25(OH)2D3, 18 hours
HTRA = experiment: Human apoptosis antibody array, HL-60 cells; format: cell-based; details: 1,25(OH)2D3 (20 nM), 18 hours
Procedure, shortened: (§1)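 Lysates in kit lysis buffer went onto a blocked glass-chip array of 44 apoptosis capture antibodies spotted in duplicate, 18 h at 4 °C. Biotinylated detection antibodies and fluorescent streptavidin were each applied 2 h at room temperature. A fluorescence scan gave spot intensities.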

HL-60 cells = experiment: Cell proliferation assay; format: cell-based, human; details: HL-60 treated with VDR siRNA; same concentrations as non-transfected cells
IGF-II = experiment: Human apoptosis antibody array, HL-60 cells; format: cell-based; details: 1,25(OH)2D3 (20 nM), 18 hours
Procedure, shortened: as §1

Survivin = experiment: Human apoptosis antibody array, HL-60 cells; format: cell-based; details: 1,25(OH)2D3 (20 nM), 18 hours
Procedure, shortened: as §1

For `C=C1/C(=C\C=C2/CCC[C@]3(C)[C@@H]([C@H](C)CCCC(C)(C)O)CC[C@@H]23)C[C@@H](O)C[C@@H]1O` [1,25(OH)2D3, 1,25-dihydroxyvitamin D3], the “SRC2 recruitment at the CYP24A1 promoter” value (SRC2) was “recruitment of coactivator SRC2”, the antiproliferative effect (SKOV3 cells) was “minor antiproliferative effect” and the antiproliferative effect (Caco2 cells) was “minor antiproliferative effect”. The “mRNA levels of CYP3A4” value (CYP3A4) was “not altered”, the “caspase 3 mRNA levels” value (caspase 3) was “no change” and the “caspase 7 mRNA levels” value (caspase 7) was “no change”. For the same molecule, the “interaction between VDR and NCoR at the CYP24A1 promoter” value (NCoR) was “reduced”, the HTRA protein level (HTRA) was “upregulated” and the “antiproliferation effect in VDR siRNA treated cells” value (HL-60 cells) was “abolished”. The IGF-II protein level (IGF-II) was “induced” and the Survivin protein level (Survivin) was “reduced”.
